The results in this text go back to ChEMBL document CHEMBL1134541, “Potent and selective carboxylic acid-based inhibitors of matrix metalloproteinases” (J Med Chem, 2001).

For orientation: IC50 means the concentration that gives 50% inhibition. A low value points to higher potency. What is called solubility is the concentration that dissolves in the medium under given conditions. Low readings indicate little dissolved substance, high ones much dissolved substance.

In brackets after ≈: the same amount, converted by molar mass. Where only a bound is given, the exact number is not on record here.

Data set [1] concerns the target 72 kDa type IV collagenase (Homo sapiens, UniProt P08253). Briefly: In vitro inhibitory activity against matrix metalloprotease-2.
The target in data set [2] is Matrix metalloproteinase-9 (Homo sapiens, UniProt P14780). Nature of the data set: In vitro inhibition of human matrix metalloprotease-9. The gist of the method:
(§1)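 Inhibition of each enzyme (MMP-1 collagenase-1, MMP-2 gelatinase A, MMP-3 stromelysin, MMP-7 matrilysin, MMP-8 collagenase-2, MMP-9 gelatinase B) was measured at pH 7.4 and reported as binding values. Compounds were tested as racemic mixtures. Standard deviations were under 30% of the mean values.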

The target of another data set is Neutrophil collagenase (Homo sapiens, UniProt P22894). Nature of the data set: Inhibitory activity against matrix metalloprotease-8.
The target of a further data set is T1, Matrilysin (Homo sapiens, UniProt P09237).
T1 sequence (P09237 whole entry): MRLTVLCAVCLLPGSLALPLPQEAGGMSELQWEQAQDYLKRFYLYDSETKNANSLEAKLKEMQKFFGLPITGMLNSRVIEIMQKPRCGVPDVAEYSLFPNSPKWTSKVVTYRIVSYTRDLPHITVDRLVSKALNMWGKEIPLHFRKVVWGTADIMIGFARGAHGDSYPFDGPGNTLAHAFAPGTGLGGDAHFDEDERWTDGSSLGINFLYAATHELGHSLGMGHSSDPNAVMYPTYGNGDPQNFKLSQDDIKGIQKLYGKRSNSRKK
Nature of the data set: Inhibitory activity against matrix metalloprotease-7. An outline of the steps:
as §1

In data set [3] the target is T2, Stromelysin-1 (Homo sapiens, UniProt P08254). Briefly: (§2) In vitro inhibitory activity against matrix metalloprotease-3.
Data set [4] concerns the target T3, Interstitial collagenase (Homo sapiens, UniProt P03956).
T3 sequence (P03956 whole entry): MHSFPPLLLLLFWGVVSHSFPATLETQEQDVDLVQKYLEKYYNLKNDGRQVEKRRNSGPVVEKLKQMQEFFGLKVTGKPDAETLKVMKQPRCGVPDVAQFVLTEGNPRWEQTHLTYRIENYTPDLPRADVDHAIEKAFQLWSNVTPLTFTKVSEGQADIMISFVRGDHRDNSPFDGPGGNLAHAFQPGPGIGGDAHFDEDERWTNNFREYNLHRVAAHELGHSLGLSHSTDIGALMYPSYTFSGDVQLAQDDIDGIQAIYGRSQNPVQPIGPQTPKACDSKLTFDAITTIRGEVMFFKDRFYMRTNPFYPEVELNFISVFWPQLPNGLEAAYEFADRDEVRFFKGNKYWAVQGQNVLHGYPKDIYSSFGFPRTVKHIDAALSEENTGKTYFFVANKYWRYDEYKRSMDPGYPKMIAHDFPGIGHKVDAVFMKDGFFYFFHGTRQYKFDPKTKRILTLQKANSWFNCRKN
Nature of the data set: (§3) In vitro inhibitory activity against matrix metalloprotease-1.

A further data set deals with Collagenase 3 (Homo sapiens, UniProt P45452). Nature of the data set: In vitro inhibitory activity against matrix metalloprotease-13.
For data set [5], the target named is T3, Interstitial collagenase. Described as §3. An outline of the steps: as §1
This is another data set of the same source.

For data set [6], the target named is T2, Stromelysin-1. The data set is described as §2. The gist of the method: as §1
This is another data set of the same source.

Sequence of Neutrophil collagenase (P22894 whole entry): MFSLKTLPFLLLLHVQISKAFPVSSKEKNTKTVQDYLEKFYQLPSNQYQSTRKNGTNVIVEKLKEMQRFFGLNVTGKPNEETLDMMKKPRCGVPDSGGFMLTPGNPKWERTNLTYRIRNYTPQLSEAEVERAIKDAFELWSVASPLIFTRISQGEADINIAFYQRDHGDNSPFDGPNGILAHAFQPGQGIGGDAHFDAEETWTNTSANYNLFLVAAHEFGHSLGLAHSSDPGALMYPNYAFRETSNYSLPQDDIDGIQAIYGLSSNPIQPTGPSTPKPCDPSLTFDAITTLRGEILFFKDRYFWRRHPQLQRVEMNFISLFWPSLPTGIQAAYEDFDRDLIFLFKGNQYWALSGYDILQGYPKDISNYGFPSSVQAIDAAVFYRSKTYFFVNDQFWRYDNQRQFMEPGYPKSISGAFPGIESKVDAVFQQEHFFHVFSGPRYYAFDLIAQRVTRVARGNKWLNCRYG
Sequence of Matrix metalloproteinase-9 (P14780 whole entry): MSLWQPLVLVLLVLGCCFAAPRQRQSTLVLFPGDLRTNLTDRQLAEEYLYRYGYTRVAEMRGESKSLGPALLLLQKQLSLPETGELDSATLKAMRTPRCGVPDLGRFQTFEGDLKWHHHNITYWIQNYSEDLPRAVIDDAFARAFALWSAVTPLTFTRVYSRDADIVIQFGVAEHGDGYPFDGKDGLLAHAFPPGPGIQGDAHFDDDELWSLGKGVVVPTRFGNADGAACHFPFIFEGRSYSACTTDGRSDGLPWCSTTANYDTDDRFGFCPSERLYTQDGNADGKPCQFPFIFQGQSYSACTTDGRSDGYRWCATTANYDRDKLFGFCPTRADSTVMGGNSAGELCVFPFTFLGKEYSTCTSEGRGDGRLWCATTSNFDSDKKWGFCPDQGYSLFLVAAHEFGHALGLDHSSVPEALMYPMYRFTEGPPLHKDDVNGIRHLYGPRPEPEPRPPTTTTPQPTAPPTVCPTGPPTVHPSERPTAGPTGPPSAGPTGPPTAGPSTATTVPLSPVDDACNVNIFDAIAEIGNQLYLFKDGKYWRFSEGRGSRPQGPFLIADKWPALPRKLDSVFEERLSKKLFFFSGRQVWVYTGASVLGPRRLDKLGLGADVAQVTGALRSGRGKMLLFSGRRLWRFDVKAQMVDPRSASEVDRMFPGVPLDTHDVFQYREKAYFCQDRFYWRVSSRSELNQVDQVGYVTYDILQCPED
T2 sequence (P08254 whole entry): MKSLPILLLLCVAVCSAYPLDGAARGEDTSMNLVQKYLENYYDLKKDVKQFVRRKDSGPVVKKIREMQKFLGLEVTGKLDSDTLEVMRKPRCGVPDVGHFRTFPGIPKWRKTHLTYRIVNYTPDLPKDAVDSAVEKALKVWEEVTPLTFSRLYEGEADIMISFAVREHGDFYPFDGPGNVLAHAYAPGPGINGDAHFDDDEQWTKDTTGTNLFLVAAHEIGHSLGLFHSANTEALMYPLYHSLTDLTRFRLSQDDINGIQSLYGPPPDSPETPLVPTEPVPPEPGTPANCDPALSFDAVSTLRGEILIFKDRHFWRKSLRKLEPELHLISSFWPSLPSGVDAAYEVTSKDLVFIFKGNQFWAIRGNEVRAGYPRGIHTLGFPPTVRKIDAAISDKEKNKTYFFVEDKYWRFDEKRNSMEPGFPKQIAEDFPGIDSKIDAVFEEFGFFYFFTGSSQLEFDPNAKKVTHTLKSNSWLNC
Sequence of 72 kDa type IV collagenase (P08253 whole entry): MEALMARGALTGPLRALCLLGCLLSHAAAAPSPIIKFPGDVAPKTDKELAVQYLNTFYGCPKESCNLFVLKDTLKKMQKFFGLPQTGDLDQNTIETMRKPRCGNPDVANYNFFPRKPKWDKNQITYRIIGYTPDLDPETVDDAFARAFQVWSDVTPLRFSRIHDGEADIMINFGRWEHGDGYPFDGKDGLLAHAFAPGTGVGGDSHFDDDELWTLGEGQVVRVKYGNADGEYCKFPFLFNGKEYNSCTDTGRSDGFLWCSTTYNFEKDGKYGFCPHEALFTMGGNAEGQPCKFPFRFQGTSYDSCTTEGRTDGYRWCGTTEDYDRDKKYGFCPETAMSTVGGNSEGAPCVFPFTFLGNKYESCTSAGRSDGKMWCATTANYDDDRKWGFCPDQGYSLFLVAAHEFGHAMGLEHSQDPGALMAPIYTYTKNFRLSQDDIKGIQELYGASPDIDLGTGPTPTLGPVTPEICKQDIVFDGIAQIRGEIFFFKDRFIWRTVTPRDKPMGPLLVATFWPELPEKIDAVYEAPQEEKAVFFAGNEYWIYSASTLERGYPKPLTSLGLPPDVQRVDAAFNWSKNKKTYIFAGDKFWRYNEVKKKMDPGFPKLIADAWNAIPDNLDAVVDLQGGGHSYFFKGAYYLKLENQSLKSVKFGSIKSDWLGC

Consider `COc1ccc(-c2ccc(S(=O)(=O)NC(CC#Cc3ccccc3)C(=O)O)cc2)cc1` (centres undefined), for which the IC50 in data set [1] is 0.0125 µM; in data set [2] it was 0.553 µM; against Neutrophil collagenase it was 0.0094 µM; against Matrilysin, more than 10 µM.
On to `COc1ccc(-c2ccc(S(=O)(=O)N[C@@H](C(=O)O)C3CCN(C(=O)OC(C)(C)C)CC3)cc2)cc1`, for which the IC50 in [2] was 0.0066 µM; against Matrilysin it was 3.66 µM; against Stromelysin-1 [3] it was 0.0337 µM; against Interstitial collagenase [4], 1.37 µM.
Regarding `COCCOC(=O)N1CCC(C(NS(=O)(=O)c2ccc(-c3ccc(SC)cc3)cc2)C(=O)O)CC1` (centres undefined), the IC50 was 0.0004 µM in data set [1]; 0.0073 µM in [2]; 0.0018 µM against Neutrophil collagenase; 1.02 µM at Matrilysin; 0.0406 µM on Stromelysin-1 [3]; 0.001 µM at Collagenase 3. On Interstitial collagenase [4], this compound displayed an IC50 of 1.08 µM. Also, in the data set “physchem”, the solubility was found to be 3.5 mg/mL (≈ 6.7 mM).
For the compound `COC(=O)N1CCC(C(NS(=O)(=O)c2ccc(-c3ccc(OC)cc3)cc2)C(=O)O)CC1` (centres undefined), the half-inhibitory concentration (IC50) in data set [1] was found to be 0.0028 µM; in [2], 0.177 µM; against Matrilysin it was 5.65 µM; against Stromelysin-1 [3], 0.657 µM; against Interstitial collagenase [4], 5.21 µM.
As to `COCCOC(=O)N1CCC(C(C(=O)O)N(C)S(=O)(=O)c2ccc(-c3ccc(OC)cc3)cc2)CC1` (centres undefined), the IC50 in [1] came out at 0.0009 µM; in data set [2] it was 0.0139 µM; on Matrilysin it was 3.95 µM; against Stromelysin-1 [3] it was 0.0696 µM; against Interstitial collagenase [4] it was 1.85 µM.
Take `COCCOC(=O)N1CCC(C(NS(=O)(=O)c2ccc(-c3ccccc3)cc2)C(=O)O)CC1` (centres undefined): the IC50 in data set [1] was 0.0242 µM; in [2] it was 0.415 µM; against Neutrophil collagenase, 0.0448 µM; at Matrilysin, more than 10 µM; at Stromelysin-1 [3] it was 0.418 µM; at Collagenase 3 it was 0.0553 µM. The compound also yielded a half-maximal inhibitory concentration (IC50) against Interstitial collagenase [4] of 6.05 µM.
For `COCCOC(=O)N1CCC(C(C(=O)O)N(CCOC)S(=O)(=O)c2ccc(-c3ccc(OC)cc3)cc2)CC1` (centres undefined), the IC50 in data set [1] worked out at 0.0006 µM; in data set [2] it was 0.0091 µM; at Neutrophil collagenase, 0.0024 µM; against Matrilysin, 2.65 µM; against Stromelysin-1 [3], 0.0455 µM; on Collagenase 3 it was 0.001 µM. The IC50 on Interstitial collagenase [4] turned out to be 1.22 µM. Also, in the data set “physchem”, the solubility was found to be 11.1 mg/mL (≈ 19.6 mM).
For `COc1ccc(-c2ccc(S(=O)(=O)N[C@H](C(=O)O)C3CCN(C(=O)OC(C)(C)C)CC3)cc2)cc1`, the IC50 was determined as 0.0715 µM in data set [2], 8.51 µM at Matrilysin, 0.345 µM on Stromelysin-1 [3] and 3.49 µM against Interstitial collagenase [4].
Regarding `COc1ccc(-c2ccc(S(=O)(=O)N[C@H](C(=O)O)C(C)C)cc2)cc1`, the IC50 in [1] is 0.0066 µM; in [2], 0.747 µM; against Neutrophil collagenase, 0.0106 µM; against Interstitial collagenase [5], 8.71 µM; at Matrilysin it was more than 10 µM; against Stromelysin-1 [3], 1.89 µM. At Collagenase 3, this compound had an IC50 of 0.0242 µM.
As to `COc1ccc(-c2ccc(S(=O)(=O)NC(C(=O)O)C3CCN(C(=O)CC(C)C)CC3)cc2)cc1` (centres undefined), the IC50 is 0.0032 µM in data set [1]; 0.137 µM in data set [2]; 4.37 µM at Matrilysin; 0.739 µM on Stromelysin-1 [3]; 4.9 µM on Interstitial collagenase [4].
As for `COc1ccc(-c2ccc(S(=O)(=O)NC(C(=O)O)C3CCNCC3)cc2)cc1` (centres undefined), the IC50 in [1] came out at 0.053 µM; in [2], 1.76 µM; at Neutrophil collagenase, 0.0302 µM; at Matrilysin, 4.24 µM; against Collagenase 3 it was 0.264 µM; against Stromelysin-1 [6], 4.84 µM. In addition, the 50% inhibitory concentration (IC50) against Interstitial collagenase [4] was found to be 3.89 µM.
`COCCOC(=O)N1CCC(C(NS(=O)(=O)c2ccc(Oc3ccccc3)cc2)C(=O)O)CC1` (centres undefined): the IC50 in data set [1] is 0.0581 µM; in [2], 0.597 µM; against Neutrophil collagenase, 0.0258 µM; at Matrilysin, more than 10 µM; against Stromelysin-1 [3], 0.399 µM; against Collagenase 3, 0.14 µM. In addition, the IC50 at Interstitial collagenase [4] was more than 10 µM.
As for `COc1ccc(-c2ccc(S(=O)(=O)NC(C(=O)O)C3CCN(C(=O)OC(C)(C)C)CC3)cc2)cc1` (centres undefined), the IC50 in data set [2] came to 0.0054 µM; against Matrilysin, 2.59 µM; on Stromelysin-1 [3] it was 0.0564 µM; against Interstitial collagenase [4], 1.42 µM.
As for `COc1ccc(-c2ccc(S(=O)(=O)NC(C(=O)O)C3CCN(C(=O)N4CCOCC4)CC3)cc2)cc1` (centres undefined), the IC50 in data set [1] was 0.0011 µM; in data set [2], 0.0508 µM; against Matrilysin, 8.57 µM; at Stromelysin-1 [3] it was 0.221 µM; against Interstitial collagenase [4], 1.76 µM.
`COc1ccc(-c2ccc(S(=O)(=O)NC(C(=O)O)C3CCN(C(=O)OC(C)C)CC3)cc2)cc1` (centres undefined): the IC50 is less than 0.0004 µM in data set [1]; 0.0117 µM in data set [2]; 0.0015 µM against Neutrophil collagenase; 1.74 µM at Matrilysin; 0.0418 µM at Stromelysin-1 [3]; 0.001 µM on Collagenase 3. Moreover, the concentration for half-maximal inhibition (IC50) on Interstitial collagenase [4] worked out at 1.4 µM. In “physchem”, this compound registered a solubility of 0.13 mg/mL (≈ 0.265 mM).
Turning to `O=C(CC(CSc1ccccc1)C(=O)O)c1ccc(-c2ccc(Cl)cc2)cc1` (centres undefined), the IC50 in data set [1] is 0.0913 µM; in data set [2], 3.11 µM; on Neutrophil collagenase it was 0.303 µM; against Matrilysin it was more than 10 µM; on Collagenase 3 it was 1.57 µM; on Interstitial collagenase [4] it was more than 10 µM.
`CCOC(=O)N1CCC(C(NS(=O)(=O)c2ccc(-c3ccc(OC)cc3)cc2)C(=O)O)CC1` (centres undefined): the concentration for half-maximal inhibition (IC50) in data set [1] came out at 0.001 µM; in data set [2] it was 0.0949 µM; at Matrilysin, 9.87 µM; against Stromelysin-1 [3], 0.162 µM; against Interstitial collagenase [4], 2.76 µM.
Regarding `CCCCOc1ccc(S(=O)(=O)NC(C(=O)O)C2CCN(C(=O)OCCOC)CC2)cc1` (centres undefined), the IC50 was 0.549 µM in data set [1]; 2.99 µM in data set [2]; 0.294 µM at Neutrophil collagenase; more than 10 µM on Matrilysin; 0.678 µM on Stromelysin-1 [3]; 0.791 µM against Collagenase 3. The same compound gave a half-inhibitory concentration (IC50) on Interstitial collagenase [4] of more than 10 µM.
Consider `COCCOC(=O)N1CCC(C(C(=O)O)N(Cc2ccccn2)S(=O)(=O)c2ccc(-c3ccc(OC)cc3)cc2)CC1` (centres undefined), for which the IC50 in [1] was found to be 0.001 µM; in data set [2], 0.0187 µM; on Neutrophil collagenase it was 0.0032 µM; against Matrilysin it was 3.64 µM; against Stromelysin-1 [3], 0.0861 µM; against Collagenase 3, 0.003 µM. Besides, the IC50 on Interstitial collagenase [4] came out at 3.31 µM.
Regarding `COCCOC(=O)N1CCC(C(NS(=O)(=O)c2ccc(-c3ccc(OC)cc3)cc2)C(=O)O)CC1` (stereo in doubt; 13g), the IC50 in data set [1] came to 0.0008 µM; in data set [2], 0.055 µM; against Neutrophil collagenase it was 0.0034 µM; at Matrilysin it was 4.11 µM; at Stromelysin-1 [3], 0.133 µM; against Collagenase 3 it was 0.0035 µM. This compound also came in with a solubility in “physchem” of 8.07 mg/mL (≈ 15.9 mM).
Take `COCCOC(=O)N1CCC(C(NS(=O)(=O)c2ccc(-c3ccc(OC)cc3)cc2)C(=O)O)CC1` (stereo in doubt; 14i): the IC50 was less than 0.0004 µM in data set [2], 0.0005 µM against Neutrophil collagenase, 0.0138 µM against Stromelysin-1 [3] and 0.0004 µM on Collagenase 3.
